Assay outcomes as filed in PubChem BioAssay.
This is a sample that favours compounds with a hit; in the whole collection about 3.4% have one here.
TAAR1 antagonist: human TAAR1 antagonism; CHO RD-HGA16 TAAR1, Fluo-8 calcium fluorescence, antagonist; inhibition, % at 3 µM; 360,000 compounds, 1.5% hits; AID 624466;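 active = inhibition above a per-plate cutoff, the mean inhibition of test compounds on that plate plus 3 SD, cut at about 49% in these data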
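Test system – hTAAR1-expressing CHO RD-HGA16 cells, Gα16-coupled · Reagent – β-PEA at EC80 concentration, post-compound challenge · Compound dosing – 3 µM, single point · Timing – 140 s kinetic read after compound, 140 s after agonist · Detection – Fluo-8 intracellular calcium dye fluorescence, real-time kinetic reads · Control set – DMSO and EC80 PEA controls · Repeats – n of 1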
M1 ag: human M1 muscarinic receptor agonism; AID 588814; P11229; activation, % at 3 µM; CHO-K1 hM1, Fluo-8 calcium fluorescence, agonist mode; 0% DMSO, 100% acetylcholine EC100; 360,000 compounds, 0.33% hits;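 active = activation above the run's mean compound activation plus 3 SD, cut at about 16% in these data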;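 also: peak over basal fluorescence ratio within a 140 s kinetic read after compound addition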
Target sequence (P11229 whole entry, looked up): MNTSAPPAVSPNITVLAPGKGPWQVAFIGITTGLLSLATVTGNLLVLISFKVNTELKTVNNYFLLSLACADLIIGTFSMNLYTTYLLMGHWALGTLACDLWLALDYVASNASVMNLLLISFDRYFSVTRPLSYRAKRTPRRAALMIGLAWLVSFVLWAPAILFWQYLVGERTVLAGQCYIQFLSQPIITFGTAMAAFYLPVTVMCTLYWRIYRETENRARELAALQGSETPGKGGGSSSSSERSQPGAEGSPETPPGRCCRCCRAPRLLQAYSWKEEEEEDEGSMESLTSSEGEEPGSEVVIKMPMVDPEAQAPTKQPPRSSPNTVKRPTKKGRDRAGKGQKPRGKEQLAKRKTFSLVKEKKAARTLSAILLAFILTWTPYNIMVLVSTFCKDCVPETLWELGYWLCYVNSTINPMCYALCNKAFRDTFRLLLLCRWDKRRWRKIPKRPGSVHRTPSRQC
CHRM1 antagonist: blocks human M1 muscarinic receptor. CHO-K1 hM1, Fluo-8 calcium fluorescence, ACh EC80 antagonist. inhibition, % at 3 µM. 360,000 compounds, 1.3% hits. AID 588852;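 active = percent inhibition above its own plate's cutoff, namely the mean of that plate's compound wells plus 3 SD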;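 also: peak over basal fluorescence ratio during 140 s after agonist addition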
TAAR1 agonist: agonists of human TAAR1. Q96RJ0. 360,000 compounds, 0.99% hits. activation, % at 3 µM. CHO RD-HGA16 TAAR1, Fluo-8 calcium fluorescence; vehicle wells 0%, saturating PEA agonist 100%. AID 624467;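 active = activation above the mean activation of all test compounds in the run plus 3 SD, cut at about 38% in these data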
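Test system: RD-HGA16 (CHO) cells co-expressing Gα16 and hTAAR1 | Doses: Single dose, 3 µM | Schedule: 17-24 h seeding, 75 min 37 °C dye, 30 min RT | Evaluation: % activation from peak over basal fluorescence ratio, DMSO-to-PEA scaled | Technique: Kinetic Fluo-8 calcium fluorescence | Benchmarks: Low control DMSO, high control PEA (EC100)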
M1 PAM: positive allosteric modulators of human M1 muscarinic receptor | 360,000 compounds, 0.088% hits | P11229 | activation, % at 3 µM | AID 588819 | CHO-K1 hM1, Fluo-8 calcium fluorescence, ACh EC20; 0% = ACh EC20, 100% = maximal ACh; in the data active = activation above about 19%, passing the limit was not always enough
TAAR1 ag conf: confirmation of human TAAR1 agonists. shares compounds with TAAR1 agonist. activation, % at 3 µM. AID 651783. CHO RD-HGA16 TAAR1, Fluo-8 calcium fluorescence; scaled: DMSO 0%, maximal phenethylamine 100%. 2,400 compounds, 82% hits;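 active = activation above a cutoff set at the run's mean compound activation plus 3 SD, cut at about 39% in these data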
Ga16 ag counter: nonselective agonism, TAAR1 counter-screen; shares compounds with TAAR1 agonist; CHO-Ga16 parental, Fluo-8 calcium fluorescence; normalized to maximal ATP response, DMSO zero; activation, % at 3 µM; 2,400 compounds, 50% hits; AID 651787;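 active = activation above the run cutoff, the mean activation over all tested wells plus 3 SD, cut at about 12% in these data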
TAAR1 desensitize: human TAAR1 agonist that also desensitizes the receptor; shares compounds with TAAR1 agonist; CHO RD-HGA16 hTAAR1, Fluo-8 calcium, beta-PEA response inhibition; inhibition, % at 3 µM; 2,400 compounds, 46% hits;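 active = inhibition above the run cutoff, the mean inhibition of all test compounds plus 3 SD, cut at about 49% in these data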;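 also: beta-PEA stimulus applied at its EC80; loss of beta-PEA calcium signal after compound pretreatment read as receptor desensitization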
Ga16 antag count: nonselective Ga16 antagonism, counter-screen. 2,400 compounds, 39% hits. shares compounds with TAAR1 agonist. CHO-Ga16 ATP-induced calcium, Fluo-8 fluorescence. inhibition, % at 3 µM;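 active = inhibition above the plate's mean compound inhibition plus 3 SD, computed per plate, cut at about 22% in these data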
Numbers stand for hits; i = inactive; nt = not tested or not shown.

SMILES	TAAR1 antagonist	M1 ag	CHRM1 antagonist	TAAR1 agonist	M1 PAM	TAAR1 ag conf	Ga16 ag counter	TAAR1 desensitize	Ga16 antag count
CC(C)C(c1nnnn1Cc1ccccc1)N1CCN(Cc2ccc3c(c2)OCO3)CC1 (stereo unspecified)	i	i	i	i	i	nt	nt	nt	nt
c1ccc(CC2CCCNC2)cc1 (stereo unspecified)	i	22	i	44	i	61	i	i	i
COC(=O)C[C@@H]1CC[C@@H](NC(=O)C2CCC2)[C@@H](CO)O1	i	nt	nt	i	nt	nt	nt	nt	nt
FC(F)(F)c1cc(CCN2CCNC[C@@H]2CC2CCCCC2)cc(C(F)(F)F)c1	i	i	36	61	i	52	60	i	68
CC1CCN(S(=O)(=O)c2ccc(NC(=O)CN3CCCC3)cc2)CC1	i	i	i	i	i	nt	nt	nt	nt
CCC(C)[C@H]1CNCCN1CCc1cc(C(F)(F)F)cc(C(F)(F)F)c1 (stereo partly specified)	i	i	i	49	i	59	23	i	i
CCc1ccc(Cn2nnc(C(=O)Nc3cccc(C)c3)c2N)cc1	i	i	i	i	i	nt	nt	nt	nt
NNC(=S)NCCc1ccccc1	nt	i	i	nt	i	nt	i	nt	i
FC(F)(F)c1cc(CCN2CCNC[C@@H]2c2ccccc2)cc(C(F)(F)F)c1	i	i	i	45	i	i	i	i	i
CC1(C(=O)Nc2ccc3c(c2)OCO3)CCN1Cc1csc2ccccc12 (stereo unspecified)	i	i	i	i	i	nt	nt	nt	nt
CC(C)C1=CC2C3C(C(C(C)C)=CC(=O)[C@@]3(C)O)C1C(=O)C2(C)O (stereo partly specified)	i	nt	nt	i	nt	nt	nt	nt	nt
CCCCc1nc2cc(C(=O)NCc3ccccn3)ccc2o1	i	i	i	i	i	nt	nt	nt	nt
C#CCNC(=O)C[C@@H]1C[C@@]2(C(=O)OC)CCCCC=C2N(Cc2ccc3c(c2)OCO3)C1=O	i	nt	nt	i	nt	nt	nt	nt	nt
O=C1c2cccc3cccc(c23)C(=O)N1c1ccc(O)cc1	i	i	i	i	i	nt	nt	nt	nt
O=c1nc(N2CCCC2)nc(Nc2ccccc2)[nH]1	nt	i	i	nt	i	nt	i	nt	i
Cc1cccc(OCCCN2CCC(C(O)(c3ccccc3)c3ccccc3)CC2)c1	i	nt	nt	41	nt	i	16	i	30
CCOC(=O)c1cn(C2CC2)c2c(F)c(F)c(F)cc2c1=O	i	i	i	49	i	i	i	i	i
COc1ccc(-c2cnc(C(O)c3ccc(OC)c(F)c3)[nH]2)cc1 (stereo unspecified)	i	i	i	i	i	nt	nt	nt	nt
COc1ccc(CN2C(=O)C(CC(=O)NCc3cccc4ccccc34)CC(C(=O)N(C(C)C)C(C)C)=C2C)cc1 (stereo unspecified)	i	i	i	i	i	nt	nt	nt	nt
COC(=O)c1ccc(NC(=S)NCCc2ccccc2)cc1	54	i	i	73	i	82	12	77	28
O=C(Nc1ccncc1)c1ccc(Cl)c(Cl)c1	i	i	i	56	i	42	19	i	i
CN(C)C1CN(Cc2cn(Cc3ccc(C(F)(F)F)cc3)nn2)S(=O)(=O)C1 (stereo unspecified)	i	nt	nt	i	nt	nt	nt	nt	nt
N#C/C(=C\c1ccc(N2CCOCC2)o1)C(=O)Nc1ccc(O)cc1	i	i	i	58	i	i	19	i	28
CCCCOCCCNC(=O)C[C@H]1C[C@@]2(C(=O)OC)C(=C[C@H](C(C)(C)C)O[C@@H]2C)N(Cc2ccc3c(c2)OCO3)C1=O	i	nt	nt	i	nt	nt	nt	nt	nt
NC(=S)NNC(=O)C12CC3CC(CC(C3)C1)C2	79.8	29.3	23.4	140.2	i	135.8	108.4	102.4	93.8
NC(=O)CCc1c[nH]c2ccccc12	i	i	i	i	i	nt	nt	nt	nt
